Measurements reported in ChEMBL document CHEMBL1148339, “Synthesis, structure-activity relationships, and drug resistance of beta-d-3'-fluoro-2',3'-unsaturated nucleosides as anti-HIV Agents” (J Med Chem, 2004).

Molecular target: T1, Adenosine deaminase (Bos taurus) (UniProt P56658)
T1 sequence (whole entry): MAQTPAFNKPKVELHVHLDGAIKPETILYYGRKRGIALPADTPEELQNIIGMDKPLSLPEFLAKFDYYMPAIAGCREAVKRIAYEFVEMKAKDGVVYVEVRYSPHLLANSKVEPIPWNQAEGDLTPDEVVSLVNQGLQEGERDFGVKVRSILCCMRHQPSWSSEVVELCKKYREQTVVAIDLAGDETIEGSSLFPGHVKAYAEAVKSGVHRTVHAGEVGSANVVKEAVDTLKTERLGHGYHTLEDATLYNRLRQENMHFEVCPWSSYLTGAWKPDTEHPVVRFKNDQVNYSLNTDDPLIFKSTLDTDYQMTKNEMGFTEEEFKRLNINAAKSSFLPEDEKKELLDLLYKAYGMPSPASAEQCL
Assay: Kcat/KM of compound against adenosine deaminase (ADA) was determined
Summary of the method: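 Deamination by calf intestinal mucosa adenosine deaminase (0.15 units, MW 33 000, in 2 mL) in phosphate buffer pH 7.4 at 25 °C, substrate 15–100 μM, monitored by UV at 265 nm. Initial rates from graphical fitting of concentration vs time; Vmax and KM from Lineweaver–Burk plot, kcat calculated from enzyme amount.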

k cat/Km: 3.1e+06 M⁻¹ s⁻¹
SMILES: Nc1ncnc2c1ncn2[C@@H]1O[C@H](CO)[C@@H](O)[C@H]1O
